The source made the active and inactive calls. The calls are words filed in the database; no cut-off is given here.
Assays:
[1] = target: T1, DNA topoisomerase 1 (Homo sapiens) (UniProt P11387); assay: Induction of proteasome-mediated topoisomerase-1 degradation in human MCF7 cells at 10 uM up to 12 hrs in presence of proteasome inhibitor MG132 by Western blot method; type: cell-based
T1 sequence (whole entry): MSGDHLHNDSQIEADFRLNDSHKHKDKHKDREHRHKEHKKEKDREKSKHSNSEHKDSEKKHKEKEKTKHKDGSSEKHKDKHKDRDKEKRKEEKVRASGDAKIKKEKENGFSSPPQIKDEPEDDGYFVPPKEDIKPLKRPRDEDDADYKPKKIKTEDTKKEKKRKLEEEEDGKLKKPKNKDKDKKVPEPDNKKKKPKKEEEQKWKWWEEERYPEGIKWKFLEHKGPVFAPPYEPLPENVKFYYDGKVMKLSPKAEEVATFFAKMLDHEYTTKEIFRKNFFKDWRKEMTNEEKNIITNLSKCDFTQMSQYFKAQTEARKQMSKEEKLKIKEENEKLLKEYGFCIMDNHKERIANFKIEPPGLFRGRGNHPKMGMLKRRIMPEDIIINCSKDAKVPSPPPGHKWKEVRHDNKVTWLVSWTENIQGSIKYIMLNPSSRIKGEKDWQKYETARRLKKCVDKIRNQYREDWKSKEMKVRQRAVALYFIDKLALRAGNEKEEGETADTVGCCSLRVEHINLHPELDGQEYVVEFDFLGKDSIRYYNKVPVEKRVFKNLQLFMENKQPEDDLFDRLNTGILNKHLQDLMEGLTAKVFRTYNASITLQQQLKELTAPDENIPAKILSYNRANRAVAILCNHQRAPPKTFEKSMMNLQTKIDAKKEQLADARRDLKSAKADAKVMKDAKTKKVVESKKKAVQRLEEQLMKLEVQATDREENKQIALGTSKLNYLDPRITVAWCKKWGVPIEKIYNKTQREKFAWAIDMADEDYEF
In short: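 Whole-cell extracts of MCF7 cells treated with 10 μM for the indicated times, or preincubated with MG132 (100 nM) for 4 h before 12 h compound exposure. Top1 detected by Western blot with mouse monoclonal anti-Top1 (C21).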

[2] = target: T1, DNA topoisomerase 1 (Homo sapiens); assay: Ratio of EC50 for recombinant human topoisomerase-1 expressed in baculovirus infected sf9 cells simultaneously incubated with substrate to EC50 for recombinant human topoisomerase-1 expressed in baculovirus infected sf9 cells preincubated for 5 mins followed by substrate addition
In short: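 Recombinant human Top1 purified from baculovirus-infected Sf-9 cells; 30 fmol enzyme with 90 fmol supercoiled pBS (SK+) DNA (3:1 molar ratio) in relaxation buffer. Compound either preincubated with enzyme 5 min before DNA, or added simultaneously; then 37 °C, 15 min. Relaxation on 1% agarose; % inhibition quantified, EC50 from three experiments (mean ± SD).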

[3] = target: T1, DNA topoisomerase 1 (Homo sapiens); assay: Inhibition of […]-induced topoisomerase-1- genomic DNA cleavage complex in human MCF7 cells at 20 uM after 6 hrs by ICE assay; type: cell-based
In short: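 ICE bioassay in MCF7 cells. Treatment was CPT (10 μM) or compound (20 μM) for 12 h, or CPT for 6 h then compound for a further 6 h. Genomic DNA (0.5–4 μg) probed with anti-Top1 antibody. Quantified with n = 3, ± SEM, t test.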

MCF7 [4] = assay: Induction of apoptosis in human MCF7 cells at 10 to 20 uM after 12 hrs in presence of ROS inhibitor NAC by Annexin V-FITC/propidium iodide staining based confocal laser microscopic method relative to control; type: functional, cell-based
In short: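 MCF7 cells treated for 12 h, with or without 30 min pretreatment with NAC (10 mM). Phosphatidylserine stained with annexin V-FITC, nuclei counterstained with propidium iodide, imaged by confocal microscopy. Annexin V(+) fraction scored from about 100 cells (average ± SEM).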

DNA topoisomerase 1 [5] = target: T2, DNA topoisomerase 1 (Homo sapiens, UniProt P11387); assay: Inhibition of recombinant human topoisomerase-1 expressed in baculovirus infected sf9 cells using supercoiled pBS SK(+) DNA as substrate preincubated for 5 mins followed by substrate addition measured after 15 mins by ethidium bromide staining based agarose gel electrophoresis method
T2 sequence (P11387 whole entry): T1 sequence (whole entry)
In short: (§1)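 Relaxation assay: 90 fmol supercoiled pBS (SK+) DNA with 30 fmol recombinant Top1 (Sf-9/baculovirus). Compound either preincubated with Top1 for 5 min before DNA addition, or added simultaneously with DNA; then 37 °C for 15 min. Vehicle 2% DMSO. Read on 1% agarose gel. EC50 from mean ± SD of three experiments.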

MCF7 [6] = assay: Cytotoxicity against human MCF7 cells transfected with Top1 SiRNA assessed as reduction in cell viability by MTT assay; type: functional, cell-based
In short: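 MCF7 cells transfected with Top1 or control siRNA for 72 h; knockdown confirmed by Western blot with actin as loading control. Percent survival then plotted against compound concentration.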

MCF7 [7] = assay: Induction of ROS accumulation in human MCF7 cells at 10 uM up to 24 hrs by CM-H2DCFDA dye based spectrofluorometric method relative to control; type: functional
In short: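 MCF7 cells treated with 10 μM for the indicated times, with 0.2% DMSO as vehicle control, or pretreated with NAC (10 mM) for 30 min. ROS read as DCF fluorescence from CM-H2DCFDA. Mean ± SD of three independent experiments.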

HEK293 = assay: Cytotoxicity against HEK293 cells assessed as reduction in cell viability by MTT assay; type: cell-based; details: Homo sapiens
In short: (§2)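 Survival of each cell line measured across a range of compound concentrations. Percent inhibition of viability at each concentration calculated against untreated control and IC50 estimated. MEFs were TDP1+/+ and TDP1–/– primary cells. Mean ± SD of at least three experiments in duplicate.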

MCF7 [8] = assay: Induction of PARP cleavage in human MCF7 cells at 10 uM up to 12 hrs by Western blot method; type: functional, cell-based
In short: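 MCF7 cells treated with 10 μM for the indicated times. Full-length and cleaved PARP1 detected by Western blot of whole-cell extracts using rabbit polyclonal PARP1 antibody.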

[9] = Cytotoxicity against human NIH:OVCAR3 cells assessed as reduction in cell viability by MTT assay; type: functional, cell-based; details: OVCAR-3; in short: as §2
DNA topoisomerase 1 [10] = target: T2, DNA topoisomerase 1; assay: Inhibition of recombinant human topoisomerase-1 expressed in baculovirus infected sf9 cells using supercoiled pBS SK(+) DNA as substrate after 15 mins by ethidium bromide staining based agarose gel electrophoresis method; in short: as §1
MEF = assay: Cytotoxicity against TDP1+/+ MEF assessed as reduction in cell viability by MTT assay; type: cell-based; details: Mus musculus; in short: as §2
DNA topoisomerase 1 [11] = target: T2, DNA topoisomerase 1; assay: Binding affinity to recombinant human topoisomerase-1 expressed in baculovirus infected sf9 cells by spectrofluorimetric method
In short: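 Purified Top1 (200 nM) incubated with compound at 0–11 μM, 25 °C, 10 min. Tryptophan emission read at 350 nm (ex 295 nm). Fraction bound B = (F0 – F)/Fmax, with Fmax taken from a double-reciprocal 1/(F0 – F) vs 1/[X] plot; KD derived from this. Mean ± SD, n=3.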

[12] = target: T1, DNA topoisomerase 1 (Homo sapiens); assay: Binding affinity to recombinant human topoisomerase-1 expressed in baculovirus infected sf9 cells assessed as intrinsic tryptophan fluorescence quenching up to 1.25 uM by Job's plot analysis
In short: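 Job plot by continuous variation: Top1 (from Sf-9 cells infected with recombinant baculovirus) and compound varied to a combined final 1.25 μM. Tryptophan fluorescence quenching read at 350 nm with excitation at 295 nm. Mean ± SD of three independent experiments.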

Which results are given for `CN(C)c1ccc(-c2c3nc(c(-c4ccc(N(C)C)cc4)c4ccc([nH]4)c(-c4ccc(C(=O)O)cc4)c4nc(c(-c5ccc(C(=O)O)cc5)c5ccc2[nH]5)C=C4)C=C3)cc1`?
Activity [1]: inactive; Ratio EC50 [2]: 4 to 5; inhibition [3]: Active; Activity (MCF7 [4]): inactive; EC50 (DNA topoisomerase 1 [5]): 0.381 µM; IC50 (MCF7 [6]): 8.15 µM; fold change (FC) (MCF7 [7]): 3 - 5; IC50 (HEK293): > 10 µM; Activity (MCF7 [8]): Active; IC50 [9]: 5.19 µM; EC50 (DNA topoisomerase 1 [10]): 1.47 µM; IC50 (MEF): > 10 µM; Kd (DNA topoisomerase 1 [11]): 0.381 µM; Activity [12]: Active

Source: ChEMBL document CHEMBL4024789, “Neutral Porphyrin Derivative Exerts Anticancer Activity by Targeting Cellular Topoisomerase I (Top1) and Promotes Apoptotic Cell Death without Stabilizing Top1-DNA Cleavage Complexes” (J Med Chem, 2018)
